Assay results from PMC3135177 (Organic & biomolecular chemistry, 2010).

Experiments:
SirT1 [1] = target: T1, SirT1 (Homo sapiens, UniProt Q96EB6); conditions: NAD+ as substrate on SIRT1; cited from earlier work
T1 sequence (Q96EB6 1-747): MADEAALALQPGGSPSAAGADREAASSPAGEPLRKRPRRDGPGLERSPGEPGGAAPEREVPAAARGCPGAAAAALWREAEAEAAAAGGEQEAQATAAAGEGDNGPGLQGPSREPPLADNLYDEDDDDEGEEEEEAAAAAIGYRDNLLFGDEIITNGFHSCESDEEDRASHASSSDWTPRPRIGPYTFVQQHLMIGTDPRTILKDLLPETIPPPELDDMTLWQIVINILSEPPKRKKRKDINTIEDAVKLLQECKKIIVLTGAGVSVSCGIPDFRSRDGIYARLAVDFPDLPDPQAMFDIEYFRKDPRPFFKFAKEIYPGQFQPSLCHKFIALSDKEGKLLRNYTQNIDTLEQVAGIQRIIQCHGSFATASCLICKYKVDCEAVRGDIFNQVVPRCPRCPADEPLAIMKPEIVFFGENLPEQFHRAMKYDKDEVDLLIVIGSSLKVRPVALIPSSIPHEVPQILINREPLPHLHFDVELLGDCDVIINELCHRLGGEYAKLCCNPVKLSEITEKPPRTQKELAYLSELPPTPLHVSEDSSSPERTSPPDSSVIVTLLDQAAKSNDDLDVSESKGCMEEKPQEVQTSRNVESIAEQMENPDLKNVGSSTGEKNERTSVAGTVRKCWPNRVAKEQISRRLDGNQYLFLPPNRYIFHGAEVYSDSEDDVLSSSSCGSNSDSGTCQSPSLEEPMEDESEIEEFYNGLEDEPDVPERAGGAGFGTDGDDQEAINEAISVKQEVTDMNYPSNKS

SirT2 = target: T2, SirT2 (Homo sapiens, UniProt Q8IXJ6); assay: Inhibition of sirtuin-catalyzed deacetylation, SirT2; type: biochemical
T2 sequence (Q8IXJ6 1-389): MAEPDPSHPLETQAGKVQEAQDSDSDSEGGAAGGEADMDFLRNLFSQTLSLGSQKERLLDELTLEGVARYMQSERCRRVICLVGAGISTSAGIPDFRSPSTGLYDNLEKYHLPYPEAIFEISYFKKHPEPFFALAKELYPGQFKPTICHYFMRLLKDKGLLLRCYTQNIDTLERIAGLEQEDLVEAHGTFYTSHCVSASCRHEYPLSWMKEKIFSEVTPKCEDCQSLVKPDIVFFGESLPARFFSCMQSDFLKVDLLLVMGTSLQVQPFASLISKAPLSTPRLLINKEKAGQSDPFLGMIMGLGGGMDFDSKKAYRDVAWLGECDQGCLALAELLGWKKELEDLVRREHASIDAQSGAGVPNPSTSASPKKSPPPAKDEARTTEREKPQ

SirT1 [2] = target: T1, SirT1; assay: Inhibition of sirtuin-catalyzed deacetylation, SirT1; type: biochemical
In short: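 Purified SirT1 was incubated with NAD+, the test compound and an acetylated peptide substrate at 37 °C for 30–60 min. Activity was expressed as percent remaining, with uninhibited set at 100%, and plotted against log[test compound] in nM. IC50 came from a fit to v(%) = v(%)I − [v(%)I(10^x)/(10^x + IC50)].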

Af2Sir2 = target: T3, Af2Sir2 (Archaeoglobus fulgidus, UniProt O30124); assay: Inhibition of sirtuin-catalyzed deacetylation, Af2Sir2; type: biochemical
T3 sequence (O30124 1-253): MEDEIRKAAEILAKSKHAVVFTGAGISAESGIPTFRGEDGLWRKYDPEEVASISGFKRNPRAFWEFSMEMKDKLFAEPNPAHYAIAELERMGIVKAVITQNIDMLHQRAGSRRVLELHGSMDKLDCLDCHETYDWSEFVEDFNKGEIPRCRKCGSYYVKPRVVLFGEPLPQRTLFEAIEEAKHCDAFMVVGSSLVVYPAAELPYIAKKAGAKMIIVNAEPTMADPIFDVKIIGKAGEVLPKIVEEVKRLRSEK

Yeast Sir2 = Yeast Sir2 (Saccharomyces cerevisiae, UniProt P06700); assay: Inhibition of sirtuin-catalyzed deacetylation, yeast Sir2; type: biochemical
Yeast Sir2, sequence (P06700 whole entry): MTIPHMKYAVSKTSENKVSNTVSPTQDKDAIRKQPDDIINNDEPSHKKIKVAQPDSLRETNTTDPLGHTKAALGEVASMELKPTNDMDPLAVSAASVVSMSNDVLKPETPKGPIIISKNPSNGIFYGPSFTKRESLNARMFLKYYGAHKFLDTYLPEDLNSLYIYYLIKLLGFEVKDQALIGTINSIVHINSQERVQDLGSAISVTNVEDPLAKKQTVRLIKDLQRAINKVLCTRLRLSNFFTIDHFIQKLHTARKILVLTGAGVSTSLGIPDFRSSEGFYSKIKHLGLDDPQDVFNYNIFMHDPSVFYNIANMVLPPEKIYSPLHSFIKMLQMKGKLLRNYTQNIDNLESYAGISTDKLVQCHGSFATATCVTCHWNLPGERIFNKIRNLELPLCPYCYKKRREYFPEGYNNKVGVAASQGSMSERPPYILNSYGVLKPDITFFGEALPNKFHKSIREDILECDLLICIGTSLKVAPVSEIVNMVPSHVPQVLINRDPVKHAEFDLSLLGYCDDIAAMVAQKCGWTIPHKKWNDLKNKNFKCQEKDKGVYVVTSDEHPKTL

SMILES | Km (SirT1 [1]) [µM] | IC50 (SirT2) [µM] | IC50 (SirT1 [2]) [µM] | Ki (SirT1 [2]) [nM] | IC50 (Af2Sir2) [µM] | IC50 (Yeast Sir2) [µM]
NC(=O)c1ccc[n+]([C@@H]2O[C@H](COP(=O)([O-])OP(=O)(O)OC[C@H]3O[C@@H](n4cnc5c(N)ncnc54)[C@H](O)[C@@H]3O)[C@@H](O)[C@H]2O)c1 [NAD^+] | 165 |  |  |  |  | 
COC(=O)[C@H](C)NC(=O)[C@H](C)NC(=O)[C@H](CCCCNC(C)=S)NC(=O)c1ccc([N+](=O)[O-])cc1 [compound 1, N^α-4-nitrobenzoyl-N^ε-thioacetyl-lysinyl-alaninyl-alanine methyl ester] |  | 13.1 ± 0.54 | 6.5 ± 1 | 611 | 131 ± 26 | 19.5 ± 5.8
